The record followed here is PubChem BioAssay.

The source made the active and inactive calls.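 The calls were made as follows, unless noted: active = viability at or below 10% of carrier control in both of two separate runs; inconclusive = viability at or below 10% in only one of the two runs; inactive = the rest.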

Assay [1] is described as follows: reducers of endogenous Her2 protein level, primary screen, SKBR3 breast tumor cells, AlphaScreen, ATP viability (AID 461;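 active = Her2 level under about 52% in both replicate screens, with viability over 70% of control, limit read from the data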;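 as to Her2 level: lower value means less Her2 protein in the cells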;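 as to viability: percent of carrier control wells set as 100% viability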). The note with it: 18-24 h, measured here: SKBR3 viability, ATP luminescence, at 10 µM. (Bead proximity is the source of the signal in Alpha formats.)
Assay [2] deals with Receptor tyrosine-protein kinase erbB-2 (Homo sapiens) (UniProt P04626). Described as above. As to conditions: 18-24 h, at 10 µM, stronger effect = lower value.
Chain of Receptor tyrosine-protein kinase erbB-2 (Homo sapiens) (P04626 whole entry, looked up): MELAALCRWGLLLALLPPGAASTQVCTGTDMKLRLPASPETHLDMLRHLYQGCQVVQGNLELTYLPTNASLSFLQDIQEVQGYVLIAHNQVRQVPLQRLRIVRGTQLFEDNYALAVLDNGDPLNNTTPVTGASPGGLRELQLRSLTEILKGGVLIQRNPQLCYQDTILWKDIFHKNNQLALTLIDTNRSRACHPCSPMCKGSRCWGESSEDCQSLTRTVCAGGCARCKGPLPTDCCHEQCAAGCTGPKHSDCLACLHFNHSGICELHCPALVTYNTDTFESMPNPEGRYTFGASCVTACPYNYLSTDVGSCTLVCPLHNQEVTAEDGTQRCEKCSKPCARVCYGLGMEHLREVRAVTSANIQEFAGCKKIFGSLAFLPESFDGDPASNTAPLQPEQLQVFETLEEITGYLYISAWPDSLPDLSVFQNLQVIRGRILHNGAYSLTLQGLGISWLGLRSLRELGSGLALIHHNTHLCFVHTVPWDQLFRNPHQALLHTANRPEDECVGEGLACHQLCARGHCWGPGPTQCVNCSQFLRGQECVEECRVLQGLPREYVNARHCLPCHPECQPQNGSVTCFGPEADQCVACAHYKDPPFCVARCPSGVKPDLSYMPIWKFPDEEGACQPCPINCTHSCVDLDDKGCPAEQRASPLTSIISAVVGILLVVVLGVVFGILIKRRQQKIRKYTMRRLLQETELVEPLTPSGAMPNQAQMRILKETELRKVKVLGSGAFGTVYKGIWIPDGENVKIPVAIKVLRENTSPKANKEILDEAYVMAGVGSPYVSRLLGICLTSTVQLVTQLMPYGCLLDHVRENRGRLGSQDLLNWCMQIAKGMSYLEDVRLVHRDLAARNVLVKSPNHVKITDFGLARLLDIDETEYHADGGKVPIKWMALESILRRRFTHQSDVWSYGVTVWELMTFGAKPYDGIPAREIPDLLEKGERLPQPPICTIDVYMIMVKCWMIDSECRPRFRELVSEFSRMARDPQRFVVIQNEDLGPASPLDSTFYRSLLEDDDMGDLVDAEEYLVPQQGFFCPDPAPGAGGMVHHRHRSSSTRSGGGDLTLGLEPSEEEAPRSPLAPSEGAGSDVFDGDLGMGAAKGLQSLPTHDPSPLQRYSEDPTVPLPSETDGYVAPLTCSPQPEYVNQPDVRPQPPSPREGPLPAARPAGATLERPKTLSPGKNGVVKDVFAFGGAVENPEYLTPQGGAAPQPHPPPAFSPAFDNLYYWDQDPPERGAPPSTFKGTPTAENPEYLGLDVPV
Assay [3] in a line: SK-BR-3 cell growth inhibitors, pilot screen, 24 h, human (AID 572).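 Also: compound exposure lasted between 18 and 24 h rather than exactly 24 h; 100% = carrier-treated control wells.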 As to conditions: SK-BR-3 viability, CellTiter-Glo luminescence, at 10 µM, stronger effect = lower value.
Assay [4] is described as follows: HUVEC growth inhibition – cell-based, human, primary screen (AID 575;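 active = viability at or below 30% in both replicate assays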;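 also: 100% = median of untreated cell wells with 0.1% DMSO on each plate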). The note with it: HUVEC proliferation, CellTiter-Glo luminescence, 72 h; at 10 µM; stronger effect = lower value. In a few lines: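 Material: primary human umbilical vein endothelial cells / Schedule: 72 h exposure, 37 °C, 5% CO2, 30 min RT equilibration / Signal: ATP-based CellTiter-Glo luminescent read / Read-out basis: percent of median DMSO-control luminescence / Control set: 32 DMSO-only cell-control wells (high), 32 MePR drug-control wells (low) per plate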
For orientation: In ATP-based viability assays light output follows the ATP content of the culture.

Assay [5] is described as follows: growth inhibitors of H69AR lung tumor, primary screen, human, duplicate replicates (AID 580;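 active = viability at or under a set limit in both replicates, limit being median viability minus 3 SD, cut at about 48% in these data, passing the limit was not always enough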;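 also: 100% = mean luminescence of untreated wells and 0% = no signal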). As to conditions: H69AR lung tumor cells viability, ATP luminescence, 72 h; at 10 µM; stronger effect = lower value.
Assay [6] in a line: reversal of MRP1-mediated doxorubicin resistance, pilot screen, H69AR cells, doxorubicin co-treatment (AID 601;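 active = viability loss from added drug above about 55%, and viability with drug at most 40%, in both replicates, limit read from the data, passing the limit was not always enough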). As to conditions: CellTiter-Glo, 72 h, at 10 µM; for differential viability (reversal): stronger effect = higher value.
Setting [7] is: H69AR cells + 2 uM doxorubicin, measured here: viability with 2 uM doxorubicin, stronger effect = lower value.
The mark [8] stands for this setting: H69AR cells, compound alone cytotoxicity.

Broadly, the viability is a read-out of living cells in per cent, often relative to untreated cells. `Nc1ccc(S(=O)(=O)Nc2ncccn2)cc1`: the viability in assay [1] was 96.5%; in assay [3], 96.5% (inactive); in assay [4], 91.4% (inactive); in assay [5] it was 104% (inactive); in assay [6] (setting [7]) it was 98.7%; in assay [6] (setting [8]), 104%. Moreover, the Her2 level in assay [2] is 100% (inactive). Also, the differential viability (reversal) in assay [6] (H69AR cells + 2 uM doxorubicin) is 5.02% (inactive).
Consider `NC(N)=NS(=O)(=O)c1ccc(N)cc1`, for which the viability in assay [1] is 100%; in assay [3] it was 100% (inactive); in assay [4], 89.2% (inactive); in assay [5], 98.8% (inactive); in assay [6] (setting [7]), 102%; in assay [6] (setting [8]) it was 98.8%. Also, the Her2 level in assay [2] was 105% (inactive). For the same compound, the differential viability (reversal) in assay [6] (H69AR cells + 2 uM doxorubicin) is -2.93% (inactive).
With `CC1(C)O[C@@H]2C[C@H]3[C@@H]4CCC5=CC(=O)C=C[C@]5(C)[C@@]4(F)[C@@H](O)C[C@]3(C)[C@]2(C(=O)CO)O1`, the viability is 90.5% in assay [1]; 90.5% (inactive) in assay [3]; 103% (inactive) in assay [4]; 92.8% (inactive) in assay [5]; 103% in assay [6] (setting [7]); 92.8% in assay [6] (setting [8]). The Her2 level in assay [2] is 128% (inactive). The differential viability (reversal) in assay [6] (H69AR cells + 2 uM doxorubicin) was -10.5% (inactive).
Consider `O=c1n(CCCN2CCN(c3cccc(Cl)c3)CC2)nc2ccccn12`, for which the viability in assay [1] was 81%; in assay [3] it was 81% (inactive); in assay [4], 99.2% (inactive); in assay [5], 87.3% (inactive); in assay [6] (setting [7]), 94.3%; in assay [6] (setting [8]), 87.3%. Besides, in assay [2], the Her2 level is 93% (inactive). Further, the differential viability (reversal) in assay [6] (H69AR cells + 2 uM doxorubicin) is -7.03% (inactive).
For the compound `NC(Cc1ccc(Oc2ccc(O)cc2)cc1)C(=O)O` (stereo unspecified), the viability was 92.5% in assay [1]; 92.5% (inactive) in assay [3]; 107% (inactive) in assay [4]; 80.8% (inactive) in assay [5]; 73.1% in assay [6] (setting [7]); 80.8% in assay [6] (setting [8]). In assay [2], the Her2 level was 97% (inactive). The differential viability (reversal) in assay [6] (H69AR cells + 2 uM doxorubicin) was 7.61% (inactive).
`O=C1N[C@@H](Cc2cnc[nH]2)C(=O)N2CCC[C@@H]12`: the viability in assay [1] was 113%; in assay [3] it was 113% (inactive); in assay [4], 94.9% (inactive); in assay [5] it was 87.1% (inactive); in assay [6] (setting [7]), 89.3%; in assay [6] (setting [8]), 87.1%. Besides, in assay [2], the Her2 level was 97% (inactive). The differential viability (reversal) in assay [6] (H69AR cells + 2 uM doxorubicin) was -2.25% (inactive).
As for `Clc1ccc(Cn2c(CN3CCCC3)nc3ccccc32)cc1`, the viability in assay [1] is 92.5%; in assay [3] it was 92.5% (inactive); in assay [4], 85.5% (inactive); in assay [5] it was 73.3% (inactive); in assay [6] (setting [7]) it was 85.9%; in assay [6] (setting [8]), 73.3%. In addition, the Her2 level in assay [2] was 112% (inactive). Also, the differential viability (reversal) in assay [6] (H69AR cells + 2 uM doxorubicin) was -12.6% (inactive).
In the case of `CCCNCC(O)COc1ccccc1C(=O)CCc1ccccc1` (stereo unspecified), the viability in assay [1] is 97%; in assay [3], 97% (inactive); in assay [4] it was 97.2% (inactive); in assay [5], 87.1% (inactive); in assay [6] (setting [7]), 84.8%; in assay [6] (setting [8]), 87.1%. Moreover, the Her2 level in assay [2] was 100% (inactive). The differential viability (reversal) in assay [6] (H69AR cells + 2 uM doxorubicin) is 2.24% (inactive).
For `CC(C)C[C@H](NC(=O)[C@@H]1O[C@H]1C(=O)O)C(=O)NCCCCN=C(N)N`, the viability in assay [1] was 100%; in assay [3] it was 100% (inactive); in assay [4], 86% (inactive); in assay [5], 100% (inactive); in assay [6] (setting [7]) it was 103%; in assay [6] (setting [8]), 100%. For the same compound, the Her2 level in assay [2] is 104% (inactive). In addition, the differential viability (reversal) in assay [6] (H69AR cells + 2 uM doxorubicin) was -2.29% (inactive).
`CC[N+](C)(C)Cc1ccccc1Br`: the viability in assay [1] was 102%; in assay [3], 102% (inactive); in assay [4], 107% (inactive); in assay [5], 98.8% (inactive); in assay [6] (setting [7]), 103%; in assay [6] (setting [8]), 98.8%. The Her2 level in assay [2] was 92% (inactive). The differential viability (reversal) in assay [6] (H69AR cells + 2 uM doxorubicin) is -4.18% (inactive).
Consider `CCCC(=O)O[C@]1(C(=O)COC(C)=O)CC[C@H]2[C@@H]3C[C@H](F)C4=CC(=O)C=C[C@]4(C)[C@@]3(F)[C@@H](O)C[C@@]21C`, for which the viability in assay [1] is 95%; in assay [3], 95% (inactive); in assay [4], 96.9% (inactive); in assay [5], 95.6% (inactive); in assay [6] (setting [7]), 104%; in assay [6] (setting [8]) it was 95.6%. Besides, the Her2 level in assay [2] was 97.5% (inactive). Moreover, the differential viability (reversal) in assay [6] (H69AR cells + 2 uM doxorubicin) was -8.84% (inactive).
In the case of `OCCOCCN1CCN(C(c2ccccc2)c2ccc(Cl)cc2)CC1` (stereo unspecified), the viability in assay [1] was 79%; in assay [3], 79% (inactive); in assay [4], 90.1% (inactive); in assay [5], 98.3% (inactive); in assay [6] (setting [7]), 89%; in assay [6] (setting [8]), 98.3%. Besides, the Her2 level in assay [2] is 80% (inactive). Moreover, the differential viability (reversal) in assay [6] (H69AR cells + 2 uM doxorubicin) was 9.31% (inactive).
